In ChEMBL document CHEMBL4190353, “Synthesis, structure-activity relationships and preliminary mechanism of action of novel water-soluble 4-quinolone-3-carboxamides as antiproliferative agents” (Eur J Med Chem, 2017):
The source made the active and inactive calls. The calls are words filed in the database; no cut-off is given here.

Assays:
HCT-116 [1] = test: Inhibition of colony formation of human HCT116 cells pre-treated with 7.5 mM GSH for 2 hrs followed by 16 to 32 uM compound addition and further incubated for 24 hrs and measured after 10 days post dose in fresh medium by crystal violet staining based photography; format: functional, cell-based
How it was run: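 HCT116 seeded at about 300 per well in 12-well plates and grown 2 h. Pre-treated 2 h with H2O, 7.5 mM L-NAC or GSH, then exposed to compound for 24 h. Colonies grown 10 days in fresh medium, stained with crystal violet and counted. Triplicate wells.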

PC-3 = test: Cytotoxicity against human PC3 cells assessed as reduction in cell viability incubated for 24 hrs by MTT assay; format: functional, cell-based; settings: PC-3, 24 h
How it was run: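 Cells were kept in McCoy's 5A with 10% fetal bovine serum, streptomycin and 100 units·mL⁻¹ penicillin at 37 °C under 5% CO₂/95% air. Viability was read by MTT optical density. IC50 is the concentration that lowers optical density by 50% relative to untreated cells. Values are means with SD of at least three independent determinations.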

HCT-116 [2] = test: Induction of apoptosis in Bax-/- human HCT116 cells assessed as early apoptotic cells level pre-incubated with 20 uM pan-caspase inhibitor Z-VAD-FMK for 5 hrs followed by compound addition and further incubated for 48 hrs by Annexin V-FITC/PI staining based cytometry (reference value: 6.8%); format: functional; design: scale not given: the % may be the effect or the level left
HCT-116 [3] = test: Induction of apoptosis in human HCT116 cells assessed as increase in cleaved PARP level pre-treated with 7.5 mM L-NAC for 6 hrs followed by 4 to 8 uM compound addition and further incubated for 24 hrs by Western blot method; format: functional, cell-based
How it was run: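 HCT116 cells were pretreated with H2O or 7.5 mM L-NAC for 6 h, then exposed to 0, 4 or 8 µM for 24 h. Lysates were made in SDS buffer and run on 10% SDS-PAGE. Blots were probed for cleaved PARP (1:1000) with GAPDH (1:5000) as control, and detected by ECL.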

CCN(CC)CCCNC(=O)c1cn(CCCc2ccccc2)c2cc(Cl)ccc2c1=O.Cl
inhibition (HCT-116 [1]): inactive
IC50 (PC-3): 6.41 µM
Activity (HCT-116 [2]): 10.2%
Activity (HCT-116 [3]): inactive
